Measured values: article PMC4064470 (Journal of medicinal chemistry, 2013)

Experiments:
[1] = target: T1, recombinant human VAP-1 (Homo sapiens, UniProt Q16853); assay: In vitro inhibition of recombinant human VAP-1 activity; assay type: biochemical; conditions: control compound
T1 sequence (Q16853 1-763): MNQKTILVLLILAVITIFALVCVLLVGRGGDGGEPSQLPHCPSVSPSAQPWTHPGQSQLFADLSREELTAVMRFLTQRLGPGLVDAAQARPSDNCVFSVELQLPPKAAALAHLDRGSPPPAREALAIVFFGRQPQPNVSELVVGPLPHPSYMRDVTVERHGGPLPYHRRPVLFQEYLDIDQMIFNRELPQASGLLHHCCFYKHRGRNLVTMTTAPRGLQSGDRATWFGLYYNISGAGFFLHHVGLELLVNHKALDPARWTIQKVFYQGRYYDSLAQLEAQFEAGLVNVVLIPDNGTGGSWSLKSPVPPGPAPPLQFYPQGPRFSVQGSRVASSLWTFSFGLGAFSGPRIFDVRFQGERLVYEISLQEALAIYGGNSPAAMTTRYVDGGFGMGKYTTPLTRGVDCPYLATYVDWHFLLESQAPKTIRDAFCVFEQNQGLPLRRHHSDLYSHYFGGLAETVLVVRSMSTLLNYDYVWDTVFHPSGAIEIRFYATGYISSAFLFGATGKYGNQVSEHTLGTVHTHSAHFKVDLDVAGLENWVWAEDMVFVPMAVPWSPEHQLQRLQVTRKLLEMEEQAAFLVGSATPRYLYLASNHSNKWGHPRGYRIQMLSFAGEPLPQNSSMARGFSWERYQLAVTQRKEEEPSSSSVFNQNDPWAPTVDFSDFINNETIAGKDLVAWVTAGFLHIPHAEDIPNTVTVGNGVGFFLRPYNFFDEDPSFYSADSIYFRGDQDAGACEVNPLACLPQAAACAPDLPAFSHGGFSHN
How it was run: (§1)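 Enzyme source was lysate of CHO cells stably transfected with VAP-1 (native CHO has negligible activity), dosed to give 0.6 A490/h. Test compound (1 nM–50 μM) was preincubated 30 min at 37 °C with 0.2 M potassium phosphate pH 7.6, 1 mM 2,4-dichlorophenol, 500 μM 4-aminoantipyrine and 4 U/ml HRP. Then 1 mM benzylamine (final) was added for 1 h at 37 °C and A490 read. Percent inhibition was background-corrected and IC50 fitted, from two to six experiments.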

[2] = target: T2, recombinant mouse VAP-1 (Mus musculus, UniProt O70423); assay: In vitro inhibition of recombinant mouse VAP-1 activity; assay type: biochemical; conditions: control compound; mouse VAP-1 in Figure 1
T2 sequence (O70423 1-765): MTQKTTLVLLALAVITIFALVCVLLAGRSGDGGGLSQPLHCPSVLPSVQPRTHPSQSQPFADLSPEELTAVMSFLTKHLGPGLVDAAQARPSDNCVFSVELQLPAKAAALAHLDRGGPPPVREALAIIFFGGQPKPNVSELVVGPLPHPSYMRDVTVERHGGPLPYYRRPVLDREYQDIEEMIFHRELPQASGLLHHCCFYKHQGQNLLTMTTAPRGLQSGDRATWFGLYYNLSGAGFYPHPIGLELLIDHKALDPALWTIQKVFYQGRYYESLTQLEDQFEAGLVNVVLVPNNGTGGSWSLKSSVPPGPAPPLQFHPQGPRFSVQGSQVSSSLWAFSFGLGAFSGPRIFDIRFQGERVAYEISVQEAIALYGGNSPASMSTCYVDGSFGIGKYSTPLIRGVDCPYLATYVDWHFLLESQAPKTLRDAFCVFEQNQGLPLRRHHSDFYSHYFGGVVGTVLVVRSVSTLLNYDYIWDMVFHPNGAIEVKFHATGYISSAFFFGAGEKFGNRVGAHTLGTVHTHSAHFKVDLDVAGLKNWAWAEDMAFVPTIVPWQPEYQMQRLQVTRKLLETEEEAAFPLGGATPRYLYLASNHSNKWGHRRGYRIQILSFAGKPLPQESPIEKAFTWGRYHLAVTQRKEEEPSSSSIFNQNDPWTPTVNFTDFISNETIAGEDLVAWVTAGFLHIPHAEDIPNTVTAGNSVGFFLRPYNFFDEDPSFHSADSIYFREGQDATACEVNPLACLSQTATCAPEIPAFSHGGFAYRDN
How it was run: as §1

inhibition of human VAP-1 (in words) [1]: inhibits
inhibition of rodent VAP-1 (in words) [2]: inhibits
SMILES: CN(N)[C@H](c1ccccc1)[C@@H](O)c1ccccc1.O=C(O)C(O)C(O)C(=O)O [Compound 11d, (1S,2R)-2-(1-methylhydrazino)-1,2-diphenylethanol (S,S)-tartrate salt]
